Test system: HEK-293T
Test: Multiplex assay against HEK293T;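 on Population Tubulin-Different-Phenotype (%): share of the cells with healthy nuclei that show this phenotype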
Assay type: toxicity, cell-based
Conditions: human
Outline: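 On a CQ1 microscope at 37°C and 5% CO2, live cells were imaged after compound addition. They had been stained at seeding with Hoechst33342, BioTracker Green Microtubule Cytoskeleton Dye, MitoTracker Red and Annexin V Alexa Fluor 680. CellPathfinder machine-learning gating assigned cells to Hoechst high-intensity objects or normal cells, normal cells to healthy, pyknosed or fragmented nuclei, and pyknosed cells to mitotic or apoptotic. Tubulin, mitochondrial-mass and membrane-permeability phenotypes are per cents of healthy-nucleus cells.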

[1] = 12 h, 1 µM, compound concentration 1 uM, replicate 1
[2] = 12 h, 1 µM, compound concentration 1 uM, replicate 2
[3] = 12 h, 10 µM, compound concentration 10 uM, replicate 1
[4] = 12 h, 10 µM, compound concentration 10 uM, replicate 2
[5] = 24 h, 1 µM, compound concentration 1 uM, replicate 1
[6] = 24 h, 1 µM, compound concentration 1 uM, replicate 2
[7] = 24 h, 10 µM, compound concentration 10 uM, replicate 1
[8] = 24 h, 10 µM, compound concentration 10 uM, replicate 2

SMILES: CCc1cccc(CC)c1NC(=O)c1nn(C)c2c1CCc1cnc(Nc3ccc(N4CCN(C)CC4)cc3OC)nc1-2
- Population Apoptotic (%) [1]: 27%
- Population Fragmented Nuclei (%) [1]: 14%
- Population Healthy Nuclei (%) [1]: 18%
- Population Hoechst High Intensity Objects (%) [1]: 18%
- Population Membrane Permeable-Phenotype (%) [1]: 11%
- Population Mitochondria Different-Phenotype (%) [1]: 32%
- Population Mitotic Cells (%) [1]: 72%
- Population Normal (%) [1]: 81%
- Population Pyknosed Nuclei (%) [1]: 67%
- Population Tubulin-Different-Phenotype (%) [1]: 75%
- Total Cell Count [1]: 690
- Population Apoptotic (%) [2]: 19%
- Population Fragmented Nuclei (%) [2]: 2%
- Population Healthy Nuclei (%) [2]: 54%
- Population Hoechst High Intensity Objects (%) [2]: 7%
- Population Membrane Permeable-Phenotype (%) [2]: 5%
- Population Mitochondria Different-Phenotype (%) [2]: 69%
- Population Mitotic Cells (%) [2]: 80%
- Population Normal (%) [2]: 92%
- Population Pyknosed Nuclei (%) [2]: 42%
- Population Tubulin-Different-Phenotype (%) [2]: 97%
- Total Cell Count [2]: 922
- Population Apoptotic (%) [3]: 19%
- Population Fragmented Nuclei (%) [3]: 11%
- Population Healthy Nuclei (%) [3]: 64%
- Population Hoechst High Intensity Objects (%) [3]: 14%
- Population Membrane Permeable-Phenotype (%) [3]: 13%
- Population Mitochondria Different-Phenotype (%) [3]: 12%
- Population Mitotic Cells (%) [3]: 80%
- Population Normal (%) [3]: 85%
- Population Pyknosed Nuclei (%) [3]: 24%
- Population Tubulin-Different-Phenotype (%) [3]: 54%
- Total Cell Count [3]: 730
- Population Apoptotic (%) [4]: 5%
- Population Fragmented Nuclei (%) [4]: 3%
- Population Healthy Nuclei (%) [4]: 89%
- Population Hoechst High Intensity Objects (%) [4]: 2%
- Population Membrane Permeable-Phenotype (%) [4]: 8%
- Population Mitochondria Different-Phenotype (%) [4]: 24%
- Population Mitotic Cells (%) [4]: 94%
- Population Normal (%) [4]: 97%
- Population Pyknosed Nuclei (%) [4]: 6%
- Population Tubulin-Different-Phenotype (%) [4]: 57%
- Total Cell Count [4]: 1395
- Population Apoptotic (%) [5]: 39%
- Population Fragmented Nuclei (%) [5]: 18%
- Population Healthy Nuclei (%) [5]: 17%
- Population Hoechst High Intensity Objects (%) [5]: 13%
- Population Membrane Permeable-Phenotype (%) [5]: 11%
- Population Mitochondria Different-Phenotype (%) [5]: 41%
- Population Mitotic Cells (%) [5]: 60%
- Population Normal (%) [5]: 86%
- Population Pyknosed Nuclei (%) [5]: 63%
- Population Tubulin-Different-Phenotype (%) [5]: 68%
- Total Cell Count [5]: 683
- Population Fragmented Nuclei (%) [6]: 3%
- Population Healthy Nuclei (%) [6]: 27%
- Population Hoechst High Intensity Objects (%) [6]: 12%
- Population Membrane Permeable-Phenotype (%) [6]: 3%
- Population Mitochondria Different-Phenotype (%) [6]: 92%
- Population Normal (%) [6]: 87%
- Population Pyknosed Nuclei (%) [6]: 68%
- Population Tubulin-Different-Phenotype (%) [6]: 89%
- Total Cell Count [6]: 901
- Population Apoptotic (%) [7]: 27%
- Population Fragmented Nuclei (%) [7]: 11%
- Population Healthy Nuclei (%) [7]: 77%
- Population Hoechst High Intensity Objects (%) [7]: 8%
- Population Membrane Permeable-Phenotype (%) [7]: 20%
- Population Mitochondria Different-Phenotype (%) [7]: 9%
- Population Mitotic Cells (%) [7]: 72%
- Population Normal (%) [7]: 91%
- Population Pyknosed Nuclei (%) [7]: 10%
- Population Tubulin-Different-Phenotype (%) [7]: 65%
- Total Cell Count [7]: 803
- Population Apoptotic (%) [8]: 11%
- Population Fragmented Nuclei (%) [8]: 8%
- Population Healthy Nuclei (%) [8]: 88%
- Population Hoechst High Intensity Objects (%) [8]: 3%
- Population Membrane Permeable-Phenotype (%) [8]: 13%
- Population Mitotic Cells (%) [8]: 88%
- Population Normal (%) [8]: 96%
- Population Pyknosed Nuclei (%) [8]: 3%
- Population Tubulin-Different-Phenotype (%) [8]: 62%
- Total Cell Count [8]: 1777

From ChEMBL document CHEMBL4689842, “EUbOPEN Chemogenomics Library wave 1” (2021)
